13 compounds from ChEMBL document CHEMBL2046346, “Discovery of phenylpropanoic acid derivatives containing polar functionalities as potent and orally bioavailable G protein-coupled receptor 40 agonists for the treatment of type 2 diabetes” (J Med Chem, 2012) can be followed below.

Each structure is given as a SMILES string.

Data set [1] can be described thus: Lipophilicity, log D of the compound by RP-HPLC analysis. It is filed as physicochemical.
Data set [2] has as its target Free fatty acid receptor 1 (Rattus norvegicus, UniProt Q8K3T4). Kind of data set: Displacement of 3-[4-({2',6'-dimethyl-6-[(4-[3H])phenylmethoxy]biphenyl-3-yl}methoxy)phenyl] propanoic acid from rat GPR40 receptor expressed in CHO cell membrane after 90 mins by liquid scintillation counting in the presence of 0.2% BSA. It is filed as cell membranes. In short, it runs like this: (§1)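 Membranes from CHO lines stably expressing human or rat GPR40, buffer 25 mmol/L Tris-HCl pH 7.5, 5 mmol/L EDTA, protease inhibitors, 0.05% CHAPS, 0.2% fatty-acid-free BSA. Tritiated ligand at 2 or 6 nmol/L with graded test compound, 90 min room temperature, GF/C filtration, scintillation counting. Nonspecific binding: 10 μmol/L unlabeled ligand. IC50 by nonlinear regression, Ki = IC50/(1+[L]/Kd).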

Data set [3] deals with T1, Free fatty acid receptor 1 (Homo sapiens, UniProt O14842). The experiment in a line: Agonist activity at human GPR40 receptor expressed in CHO cells assessed as increase in intracellular calcium level for 90 secs by FLIPR assay in the presence of 0.1% BSA. The data set is classed as functional, cell-based. In short, it runs like this:
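CHO dhfr cells stably expressing human GPR40 plated overnight, loaded 60 min at 37 °C with Fluo 4 AM (2.5 μg/mL), 2.5 mmol/L probenecid, 0.1% fatty acid-free BSA. Ca2+ rise after compound addition read 90 s; response scaled between vehicle (0%) and 10 μM γ-linolenic acid (100%).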
A general note: Calcium assays in cells follow changes in intracellular calcium, usually with a dye or a luminescent sensor.

The target in data set [4] is T1, Free fatty acid receptor 1. Kind of data set: Displacement of 3-[4-({2',6'-dimethyl-6-[(4-[3H])phenylmethoxy]biphenyl-3-yl}methoxy)phenyl] propanoic acid from human GPR40 receptor expressed in CHO cell membrane after 90 mins by liquid scintillation counting in the presence of 0.2% BSA. The data set is classed as cell membranes. In short, it runs like this:
as §1

A short description of data set [5]: Cytotoxicity against human HepG2 cells assessed as intracellular ATP level at 30 uM after 24 hrs by ATPlite assay relative to control. The data set is classed as cell-based. Particulars: read-out: Activity. A digest of the protocol: (§2)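 HepG2 cells seeded 2 × 10^4/well, treated 1 day in DMEM with 0.5% FBS, 2 mM L-glutamine, 1 mM pyruvate. ATP measured by ATPlite luminescence; % of 1% DMSO control (RLU ratio ×100), n = 3.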
In general terms: ATP-based viability assays read luminescence as a measure of living cells.

Data set [6] concerns HepG2. Kind of data set: Induction of apoptosis in human HepG2 cells assessed as caspase 3/7 activity at 10 uM after 24 hrs by caspase Glo assay relative to staurosporine. It is filed as cell-based. Particulars: hepg2, 24 h. A digest of the protocol:
(§3)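 HepG2 cells seeded 2 × 10^4/well, treated 1 day in DMEM with 0.5% FBS, 2 mM L-glutamine, 1 mM pyruvate. Caspase-Glo 3/7 luminescence; activity = (compound − 1% DMSO)/(30 μM staurosporine − 1% DMSO) ×100, n = 3.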

Data set [7] can be described thus: Cytotoxicity against human HepG2 cells assessed as intracellular ATP level at 10 uM after 24 hrs by ATPlite assay relative to control. The data set is classed as cell-based. As to conditions: read-out: Activity. In short, it runs like this: as §2
In data set [8] the test system is HepG2. The experiment in a line: Induction of apoptosis in human HepG2 cells assessed as caspase 3/7 activity at 30 uM after 24 hrs by caspase Glo assay relative to staurosporine. The data set is classed as cell-based. Particulars: hepg2, 24 h. A digest of the protocol:
as §3

T1 sequence (O14842 whole entry): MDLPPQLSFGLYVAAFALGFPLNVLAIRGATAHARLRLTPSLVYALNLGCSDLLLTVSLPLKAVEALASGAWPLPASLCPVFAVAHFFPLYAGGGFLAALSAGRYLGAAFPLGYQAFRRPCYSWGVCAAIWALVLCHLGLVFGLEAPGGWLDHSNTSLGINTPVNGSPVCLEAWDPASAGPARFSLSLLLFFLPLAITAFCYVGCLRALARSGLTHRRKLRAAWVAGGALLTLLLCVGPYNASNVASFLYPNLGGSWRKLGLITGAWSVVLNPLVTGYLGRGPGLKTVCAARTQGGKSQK
Chain of Free fatty acid receptor 1 (Rattus norvegicus, UniProt Q8K3T4) (Q8K3T4 whole entry): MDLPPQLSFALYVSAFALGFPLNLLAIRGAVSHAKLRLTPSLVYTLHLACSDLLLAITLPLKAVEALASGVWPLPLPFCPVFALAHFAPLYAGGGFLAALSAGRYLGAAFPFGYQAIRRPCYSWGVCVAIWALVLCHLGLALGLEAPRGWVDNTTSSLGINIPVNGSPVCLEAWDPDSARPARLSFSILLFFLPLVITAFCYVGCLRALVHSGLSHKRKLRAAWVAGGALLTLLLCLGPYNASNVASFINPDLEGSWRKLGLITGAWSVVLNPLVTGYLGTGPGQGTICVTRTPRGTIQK

Take `Cc1cccc(C)c1-c1cccc(COc2ccc(CCC(=O)O)cc2)c1C`: the logD in data set [1] was 4.22. In addition, the Ki in data set [2] turned out to be 30 nM; in data set [4] it was 58 nM. Also, the EC50 in data set [3] was 40 nM.
The like results for `Cc1cc(OCC2CC2)cc(C)c1-c1cccc(COc2ccc(CCC(=O)O)cc2)c1` were, in that order, 4.61, 5.6 nM, 16 nM and 15 nM.
In turn, `COc1cc(COc2ccc(CCC(=O)O)c(F)c2)cc(-c2c(C)cccc2C)c1` returned a logD in data set [1] of 4.16. Besides, the inhibition constant (Ki) is 120 nM in data set [2] and 99 nM in data set [4].
Regarding `Cc1cc(OCc2ccccc2)cc(C)c1-c1cccc(COc2ccc(CCC(=O)O)cc2)c1`, the logD in data set [1] came out at 5.08. Further, the values for the Ki in data set [2] and in data set [4] were 6.7 nM and 15 nM, respectively. For the same compound, the EC50 in data set [3] is 14 nM.
`CCOCCOc1cc(C)c(-c2cccc(COc3ccc(CCC(=O)O)cc3)c2)c(C)c1`: in data set [1], the pH-dependent lipophilicity (logD) worked out at 3.89. Besides, the Ki in data set [2] was 10 nM; in data set [4] it was 23 nM. Besides, in data set [3], the EC50 turned out to be 13 nM.
As to `Cc1cc(OC2CCOCC2)cc(C)c1-c1cccc(COc2ccc(CCC(=O)O)c(F)c2)c1`, the logD in data set [1] was 4.1. Moreover, the viability at 24 h, 30 µM in data set [5] turned out to be 38.1%. Moreover, the Ki in data set [2] stood at 6.7 nM; in data set [4], 20 nM. Besides, the EC50 in data set [3] is 23 nM. For the same compound, the Activity in the data set with HepG2 [6] amounted to 0.9%; with HepG2 [8] it was 42.8%. Also, in data set [7], the viability at 24 h, 10 µM was 60.3%.
The compound `CCOCCOc1cc(C)c(-c2cccc(CNc3ccc(CCC(=O)O)c(F)c3)c2)c(C)c1.Cl` had a logD in data set [1] of 3.49. Further, the viability at 24 h, 30 µM in data set [5] turned out to be 48.5%. Moreover, the Ki in data set [2] amounted to 6.2 nM; in data set [4] it was 18 nM. In data set [3], the EC50 is 26 nM. In addition, the Activity with HepG2 [6] was 5.3%; in the data set with HepG2 [8] it was 1.2%. The viability at 24 h, 10 µM in data set [7] stood at 9.9%.
The compound `COc1cc(C)c(-c2cccc(COc3ccc(CCC(=O)O)cc3)c2)c(C)c1` yielded a logD in data set [1] of 3.83. In addition, the Ki in data set [2] worked out at 6.2 nM; in data set [4], 25 nM. For the same compound, in data set [3], the EC50 came to 12 nM.
`Cc1cc(OCC2(O)CCS(=O)(=O)CC2)cc(C)c1-c1cccc(COc2ccc(CCC(=O)O)c(F)c2)c1`: in data set [1], the logD stood at 2.78. For the same compound, the viability at 24 h, 30 µM in data set [5] turned out to be 61.5%. The Ki was 8.2 nM in data set [2] and 19 nM in data set [4]. The EC50 in data set [3] is 15 nM. Moreover, the Activity with HepG2 [6] is listed as -0.2%; in the data set on HepG2 [8] it was 2.8%. Further, the viability at 24 h, 10 µM in data set [7] was determined as 88.6%.
`Cc1cccc(Oc2cc(C)c(-c3cccc(COc4ccc(CCC(=O)O)c(F)c4)c3)c(C)c2)n1.Cl` had a pH-dependent lipophilicity (logD) in data set [1] of 4.23. Also, in data set [5], the viability at 24 h, 30 µM was 47.5%. For the same compound, the Ki in data set [2] was 6.7 nM; in data set [4] it was 12 nM. Moreover, the EC50 in data set [3] stood at 31 nM. Moreover, the results for the Activity in the data set on HepG2 [6] and in the data set with HepG2 [8] were -0.4% and 41.1%, respectively. Also, the viability at 24 h, 10 µM in data set [7] is 56.7%.
In turn, `COc1ccc(-c2c(C)cccc2C)cc1COc1ccc(CCC(=O)O)cc1` showed a logD in data set [1] of 4.04. The Ki in data set [2] was 10000 nM; in data set [4], 520 nM.
As to `Cc1cc(OC2CCS(=O)(=O)CC2)cc(C)c1-c1cccc(CNc2ccc(CCC(=O)O)c(F)c2)c1`, the logD in data set [1] was found to be 2.44. Further, in data set [5], the viability at 24 h, 30 µM is 60.7%. Further, the values for the Ki in data set [2] and in data set [4] were 5.1 nM and 18 nM, respectively. In addition, the EC50 in data set [3] was 23 nM. Besides, the Activity in the data set on HepG2 [6] is -0.5%; with HepG2 [8], -0.7%. Moreover, the viability at 24 h, 10 µM in data set [7] was determined as 78.8%.
In data set [1], `COc1ccc(COc2ccc(CCC(=O)O)cc2)cc1-c1c(C)cccc1C` displayed a logD of 3.38. Also, the Ki in data set [2] amounted to 87 nM; in data set [4] it was 47 nM. For the same compound, the EC50 in data set [3] was determined as 20 nM.

As usually defined, the logD is the decadic logarithm of the distribution of all forms, ionised or not, between an organic phase and buffer at a given pH. Lower therefore signals lower lipophilicity. The term Ki denotes a measure of affinity in units of concentration, obtained from inhibition or displacement. As a reminder, the EC50 is the concentration that produces a half-maximal response.
